Data on 26 molecules can be found in ChEMBL document CHEMBL1139230, “New beta-alanine derivatives are orally available glucagon receptor antagonists” (J Med Chem, 2007).

What is called IC50 is the concentration needed to halve the response being measured. The low end stands for inhibition by little substance, the high end for a need for much substance. In general, Cmax refers to the highest concentration seen after dosing. As usually defined, the AUC is concentration integrated over time. Read a high AUC as more exposure. For orientation: half-life means the time in which the quantity being followed falls by half. One may read the bioavailability as the share of a dose that reaches the circulation, judged against a reference dose that is usually intravenous. A word on the Tmax: it is the time from dosing to the highest level.

Molecules are shown by their SMILES. Calls of active or inactive are those of the source. The calls are words filed in the database; no cut-off is given here. Where only a bound is given, the exact number is not on record here.

The target in data set [1] is Glucagon receptor (Homo sapiens, UniProt P47871). As to the kind of experiment: Inhibition of human cloned glucagon receptor expressed in BHK cells. Format: cell-based. The method, boiled down: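 Binding performed on plasma membranes from BHK cells expressing the cloned human glucagon receptor; IC50 values determined.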
Glucagon receptor (Homo sapiens, UniProt P47871), sequence (P47871 whole entry): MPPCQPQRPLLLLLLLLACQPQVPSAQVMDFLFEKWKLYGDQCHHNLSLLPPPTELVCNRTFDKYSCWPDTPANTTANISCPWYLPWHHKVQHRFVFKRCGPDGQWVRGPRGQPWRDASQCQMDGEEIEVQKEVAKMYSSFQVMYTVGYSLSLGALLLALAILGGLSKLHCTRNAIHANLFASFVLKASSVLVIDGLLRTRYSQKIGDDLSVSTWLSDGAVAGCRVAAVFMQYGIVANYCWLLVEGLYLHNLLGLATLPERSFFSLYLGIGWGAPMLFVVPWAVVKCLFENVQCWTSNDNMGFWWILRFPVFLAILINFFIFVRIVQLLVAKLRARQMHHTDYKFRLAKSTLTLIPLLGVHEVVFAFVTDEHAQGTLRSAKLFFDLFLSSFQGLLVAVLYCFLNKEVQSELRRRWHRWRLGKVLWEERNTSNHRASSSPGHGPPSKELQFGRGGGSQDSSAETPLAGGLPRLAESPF
Another data set concerns Liver microsomes. Kind of data set: Metabolic turnover in rat liver microsomes at 10 uM. Format: ADME, Microsome. A digest of the protocol:
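Metabolic rate estimated by incubating compounds with rat liver microsomes, used to rank metabolic stability.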
In general terms: Liver microsomes are vesicles of endoplasmic reticulum, rich in cytochrome P450 enzymes.

Data set [2] in a line: Cmax in rat at 4 mg/kg, po and 2 mg/kg, iv. The following applies: in vivo. Format: ADME, organism-based. A digest of the protocol:
(§1)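 Rats given the compound at 4 mg/kg orally and 2 mg/kg intravenously. Plasma profiles yielded Cmax, Tmax, AUC, oral availability (F) and plasma half-life; half-life was taken from the iv dose.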

Data set [3] concerns Rattus norvegicus. As to the kind of experiment: AUC in rat at 4 mg/kg, po and 2 mg/kg, iv. The note with it: in vivo. Type of data set: ADME, organism-based, Plasma. The method, boiled down: as §1
The nature of data set [4]: Metabolic stability in rat at 2 mg/kg, iv. Type of data set: ADME, organism-based. Details: dose 2 mg/kg, route intravenous. The note with it: in vivo. A digest of the protocol:
as §1

Data set [5] in a line: Bioavailability in rat at 4 mg/kg, po. Type of data set: ADME, organism-based. The following applies: in vivo. A digest of the protocol:
as §1

Data set [6] can be described thus: Tmax in rat at 4 mg/kg, po and 2 mg/kg, iv. Type of data set: ADME, organism-based. The following applies: in vivo. A digest of the protocol:
as §1

In data set [7] the test system is Rattus norvegicus. As to the kind of experiment: Reduction of blood glucose level in glucagon-challenged iv dosed Sprague-dawley rat at > 3 mg/kg. Format: functional, organism-based. More on the design: dose 3 mg/kg. The method, boiled down: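 Anesthetized rats received the compound intravenously across a range of doses 5 min before a 3 µg/kg glucagon load. The rise in blood glucose was followed.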

The subject of data set [8] is Mus musculus. As to the kind of experiment: Reduction of blood glucose level in Umea ob/ob mouse at 100 mg/kg, po after 24 hrs. Type of data set: functional. A digest of the protocol: (§2)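 ob/ob mice (n = 6 per group), vehicle or compound at 100 mg/kg po. Blood glucose was measured before dosing and again at 2, 4, 6 and 24 h; the change from the predose value was reported.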

Data set [9] relates to Mus musculus. As to the kind of experiment: Reduction of blood glucose level in Umea ob/ob mouse at 100 mg/kg, po after 2 hrs. Format: functional. A digest of the protocol: as §2
The target in data set [10] is Glucagon-like peptide 1 receptor (Homo sapiens, UniProt P43220). Kind of data set: Inhibition of GLP1 receptor.
Glucagon-like peptide 1 receptor, sequence (P43220 whole entry): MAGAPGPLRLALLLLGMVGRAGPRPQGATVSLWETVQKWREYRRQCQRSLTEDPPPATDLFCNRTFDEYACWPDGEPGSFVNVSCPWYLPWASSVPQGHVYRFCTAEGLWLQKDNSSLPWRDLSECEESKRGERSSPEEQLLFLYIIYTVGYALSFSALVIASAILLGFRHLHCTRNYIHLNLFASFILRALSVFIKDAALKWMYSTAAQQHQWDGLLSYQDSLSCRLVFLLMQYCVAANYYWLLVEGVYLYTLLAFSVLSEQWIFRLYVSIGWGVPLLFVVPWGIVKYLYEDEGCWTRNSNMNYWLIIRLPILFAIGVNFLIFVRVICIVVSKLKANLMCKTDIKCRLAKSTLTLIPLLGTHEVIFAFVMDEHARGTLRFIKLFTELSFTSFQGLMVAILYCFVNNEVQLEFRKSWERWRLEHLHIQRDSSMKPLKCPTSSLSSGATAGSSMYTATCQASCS
The test system of data set [11] is Mus musculus. Kind of data set: Reduction in cumulative food intake in Umea ob/ob mouse at 100 mg/kg, po. Type of data set: functional. A digest of the protocol: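 ob/ob mice given vehicle or compound at 100 mg/kg po; cumulative food intake per mouse recorded from 6 to 24 h postdose.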
Data set [12] has as its system Mus musculus. As to the kind of experiment: Reduction of blood glucose level in Umea ob/ob mouse at 100 mg/kg, po after 4 hrs. Format: functional. A digest of the protocol:
as §2

In data set [13] the test system is Mus musculus. Kind of data set: Blood glucose level in Umea ob/ob mouse at 100 mg/kg, po.
Data set [14] concerns Rattus norvegicus. Kind of data set: Reduction of blood glucose level in glucagon-challenged iv dosed Sprague-Dawley rat. Format: functional, organism-based. A digest of the protocol: (§3)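 Rats were anesthetized and given the compound intravenously over a range of doses, 5 min before an exogenous glucagon load of 3 µg/kg. The read-out was the glucagon-stimulated rise in blood glucose.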

In data set [15] the target is Glucagon receptor (Rattus norvegicus, UniProt P30082). As to the kind of experiment: Inhibition of rat glucagon receptor.
Glucagon receptor (Rattus norvegicus, UniProt P30082), sequence (P30082 whole entry): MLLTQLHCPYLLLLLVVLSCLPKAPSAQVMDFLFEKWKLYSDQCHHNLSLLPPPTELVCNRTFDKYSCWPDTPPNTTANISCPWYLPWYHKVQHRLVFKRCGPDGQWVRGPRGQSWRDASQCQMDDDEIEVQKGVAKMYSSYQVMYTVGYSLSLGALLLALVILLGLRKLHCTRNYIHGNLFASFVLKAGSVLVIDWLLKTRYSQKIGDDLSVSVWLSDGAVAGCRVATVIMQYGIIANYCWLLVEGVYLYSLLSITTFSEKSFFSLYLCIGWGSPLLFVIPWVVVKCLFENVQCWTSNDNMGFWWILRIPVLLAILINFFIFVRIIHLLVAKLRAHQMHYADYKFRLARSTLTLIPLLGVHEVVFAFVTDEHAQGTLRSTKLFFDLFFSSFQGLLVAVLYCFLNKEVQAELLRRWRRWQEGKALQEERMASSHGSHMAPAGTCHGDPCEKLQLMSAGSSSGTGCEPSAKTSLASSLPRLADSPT
The test system of data set [16] is Mus musculus. As to the kind of experiment: Reduction of blood glucose level in Umea ob/ob mouse at 100 mg/kg, po after 6 hrs. Type of data set: functional. The method, boiled down:
as §2

For the next data set, the species on record is Homo sapiens. Kind of data set: Selectivity for glucagon receptor over GLP1 receptor.
Data set [17] is described as follows: Bioavailability in orally dosed dog. Format: ADME, organism-based, Canis lupus familiaris. The note with it: in vivo, po. A digest of the protocol: (§4)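 Dogs dosed orally and intravenously; oral availability and half-life after iv dosing determined.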
Data set [18] can be described thus: Metabolic stability in iv dosed dog. Type of data set: ADME, organism-based, Canis lupus familiaris. The following applies: in vivo. The method, boiled down: as §4
For data set [19], the system named is Rattus norvegicus. Kind of data set: Reduction of blood glucose level in glucagon-challenged iv dosed Sprague-Dawley rat at 3 mg/kg. Type of data set: functional, organism-based. More on the design: dose 3 mg/kg. The method, boiled down:
as §3

As for `O=C(O)CCNC(=O)c1ccc(CN(CC(c2ccccc2)c2ccccc2)C(=O)c2csc3ccc(Cl)cc23)cc1`, the IC50 against Glucagon receptor [1] was determined as 116 nM.

With `CC(C)(C)C1CCC(N(Cc2ccc(C(=O)N3CCCC(C(=O)O)C3)cc2)C(=O)Nc2ccc(OC(F)(F)F)cc2)CC1` (centres undefined), at Glucagon receptor [1], it took 1000 nM to reach half-maximal inhibition (IC50).

With `CCCCc1ccc(NC(=O)N(Cc2ccc(C(=O)NCCC(=O)O)cc2)C2Cc3ccccc3C2)cc1`, the IC50 against Glucagon receptor [1] was determined as 179 nM.

In the case of `CC(C)(C)[C@H]1CC[C@H](N(Cc2ccc(C(=O)NCCC(=O)O)cc2)C(=O)Nc2ccc(C#N)cc2)CC1`, half-maximal inhibition against Glucagon receptor [1] (IC50) was put at 1050 nM.

Consider `CC(C)(C)[C@H]1CC[C@H](N(Cc2ccc(C(=O)NCCC(=O)O)cc2)C(=O)Nc2cc(C(F)(F)F)cc(C(F)(F)F)c2)CC1`, for which, in the data set with Liver microsomes, the Activity came to 139 pmol/min.

Regarding `CC(C)c1ccc(NC(=O)N(Cc2ccc(C(=O)NCCC(=O)O)cc2)[C@H]2CC[C@H](C(C)(C)C)CC2)cc1`, the IC50 on Glucagon receptor [1] turned out to be 35 nM. The same molecule yielded a Cmax in data set [2] of 40 ng/mL. The area under the curve (AUC) in the data set with Rattus norvegicus [3] stood at 43.3 ng·h/mL. Also, the half-life in data set [4] was determined as 0.333 h. The molecule further returned a bioavailability in [5] of 2%. The molecule also yielded an Activity with Liver microsomes of 283 pmol/min. For the same molecule, the time of peak concentration (Tmax) in [6] was 0.25 h.

`O=C(O)CCNC(=O)c1ccc(CN(C(=O)Nc2cc(Cl)cc(Cl)c2)c2ccc(C3=CCCCC3)cc2)cc1`: the result in the data set on Rattus norvegicus [7] was Active. The Activity was 1.8 mM with Mus musculus [8]; 6.8 mM in the data set with Mus musculus [9]; 8.4 g with Mus musculus [11]; 8.4 mM in the data set with Mus musculus [12]; 18.3 mM with Mus musculus [13]; “Dose-dependent effect” in the data set on Rattus norvegicus [14]. Besides, the Activity in the data set on Mus musculus [16] is recorded as 9.5 mM. For the same molecule, the IC50 amounted to 27 nM against Glucagon receptor [1], 4900 nM in data set [10] and 122 nM against Glucagon receptor [15]. For the same molecule, the peak level in data set [2] (Cmax) was 275 ng/mL. This molecule also gave an AUC with Rattus norvegicus [3] of 2970 ng·h/mL. The values for the half-life in [4] and in data set [18] were 1.37 h and 1.53 h, respectively. Also, the bioavailability in data set [5] turned out to be 69%; in [17], 65%. Besides, the Tmax in data set [6] was 1 h. In addition, the Selectivity ratio in the data set listed under Homo sapiens was 180.

In the case of `CC(C)(C)[C@H]1CC[C@H](N(Cc2ccc(C(=O)NCCC(=O)O)cc2)C(=O)Nc2ccc(OC(F)(F)F)cc2)CC1`, the IC50 is 55 nM against Glucagon receptor [1], 1000 nM in data set [10] and 56 nM at Glucagon receptor [15]. In [2], this molecule came in with a Cmax of 106 ng/mL. Besides, the AUC in the data set on Rattus norvegicus [3] worked out at 217 ng·h/mL. Also, the half-life in data set [4] came to 1.5 h; in data set [18], 1.68 h. For the same molecule, the Activity result with Rattus norvegicus [14] was “Dose-dependent effect”; in the data set with Liver microsomes, 100 pmol/min. Moreover, the bioavailability in [5] worked out at 17%; in data set [17] it was 10%. In addition, the Tmax in data set [6] was 1 h. Moreover, the result in the data set on Rattus norvegicus [19] was Active.

In turn, `CC(C)(CC(=O)O)NC(=O)c1ccc(CN(C(=O)Nc2ccc(OC(F)(F)F)cc2)C2CCC(C(C)(C)C)CC2)cc1` (centres undefined) had an IC50 on Glucagon receptor [1] of over 10000 nM.

On to `O=C(O)CCNC(=O)c1ccc(CN(C(=O)Nc2ccc(SC(F)(F)F)cc2)C2Cc3ccccc3C2)cc1`, for which, on Glucagon receptor [1], 262 nM corresponded to half-maximal inhibition (IC50).

Turning to `CC(C)(C)C1CCC(N(Cc2ccc(C(=O)NCC(=O)O)cc2)C(=O)Nc2ccc(OC(F)(F)F)cc2)CC1` (centres undefined), the concentration for half-maximal inhibition (IC50) against Glucagon receptor [1] came out at 1700 nM.

`COCCCNC(=O)c1ccc(CN(C(=O)Nc2ccc(OC(F)(F)F)cc2)C2CCC(C(C)(C)C)CC2)cc1` (centres undefined): the IC50 against Glucagon receptor [1] was over 10000 nM.

With `CCCC1CCC(N(Cc2ccc(C(=O)NCCC(=O)O)cc2)C(=O)Nc2ccc(OC(F)(F)F)cc2)CC1` (centres undefined), at Glucagon receptor [1], the IC50 was 122 nM.

`CC(C)(C)C1CCC(N(Cc2ccc(C(=O)NCC(=O)NO)cc2)C(=O)Nc2ccc(OC(F)(F)F)cc2)CC1` (centres undefined) returned an IC50 at Glucagon receptor [1] of 2960 nM.

For the molecule `CC(C)(C)C1CCC(N(Cc2ccc(C(=O)NCCCC(=O)O)cc2)C(=O)Nc2ccc(OC(F)(F)F)cc2)CC1` (centres undefined), the IC50 at Glucagon receptor [1] is over 10000 nM.

As for `CCCCC(CC)N(Cc1ccc(C(=O)NCCC(=O)O)cc1)C(=O)Nc1ccc(OC(F)(F)F)cc1` (centres undefined), on Glucagon receptor [1], the IC50 came to 141 nM.

In turn, `CC(C)(C)[C@H]1CC[C@H](N(Cc2ccc(C(=O)NCCC(=O)O)cc2)C(=O)Nc2ccc(OC(F)(F)F)cc2C#N)CC1` showed an IC50 against Glucagon receptor [1] of 56 nM. Besides, in the data set with Liver microsomes, the Activity came to 63 pmol/min.

With `CC(C)(C)C1CCC(N(Cc2ccc(C(=O)NCCC(N)=O)cc2)C(=O)Nc2ccc(OC(F)(F)F)cc2)CC1` (centres undefined), the IC50 against Glucagon receptor [1] was over 10000 nM.

`CC(C)(C)[C@H]1CC[C@H](N(Cc2ccc(C(=O)NCCC(=O)O)cc2)C(=O)Nc2ccc(Cl)c(Cl)c2)CC1` yielded an Activity with Liver microsomes of 232 pmol/min.

Regarding `CNC(=O)C1CCC(N(Cc2ccc(C(=O)NCCC(=O)O)cc2)C(=O)Nc2ccc(OC(F)(F)F)cc2)CC1` (centres undefined), the IC50 against Glucagon receptor [1] was over 10000 nM.

`O=C(O)CCNC(=O)c1ccc(CN(C(=O)Nc2ccc(OC(F)(F)F)cc2)c2ccc(C3CCCCC3)cc2)cc1` registered a concentration for half-maximal inhibition (IC50) against Glucagon receptor [1] of 61 nM. In data set [2], the highest level (Cmax) was 316 ng/mL. For the same molecule, in the data set with Rattus norvegicus [3], the AUC was found to be 1600 ng·h/mL. The molecule further returned a half-life in data set [4] of 1.07 h. The same molecule came in with a bioavailability in data set [5] of 54%. In addition, in data set [6], the Tmax is 4 h.

`CC(C)(C)[C@H]1CC[C@H](N(Cc2ccc(C(=O)NCCC(=O)O)cc2)C(=O)Nc2ccc(C#N)cc2OC(F)(F)F)CC1` registered an Activity in the data set on Liver microsomes of 130 pmol/min.

With `COC1CCC(N(Cc2ccc(C(=O)NCCC(=O)O)cc2)C(=O)Nc2ccc(OC(F)(F)F)cc2)CC1` (centres undefined), at Glucagon receptor [1], the IC50 is over 10000 nM.

`O=C(O)CCNC(=O)c1ccc(CN(CCC(c2ccccc2)c2ccccc2)C(=O)c2ccc(Cl)nc2)cc1`: the results for the 50% inhibitory concentration (IC50) (against Glucagon receptor [1]; in data set [10]) were 7000 nM and 100000 nM, respectively.

Regarding `O=C(O)CCNC(=O)c1ccc(CN(C(=O)Nc2ccc(OC(F)(F)F)cc2)C2CCC(C(=O)NCC3CC3)CC2)cc1` (centres undefined), the IC50 at Glucagon receptor [1] was over 10000 nM.

As for `O=C(O)CCNC(=O)c1ccc(CN(C(=O)Nc2ccc(OC(F)(F)F)cc2)C2CCC(C(=O)O)CC2)cc1` (centres undefined), the IC50 on Glucagon receptor [1] is over 10000 nM.
